# Test results: ChEMBL document CHEMBL3232800, “Polyfluorinated bis-styrylbenzenes as amyloid-β plaque binding ligands” (Bioorg Med Chem, 2014)
# Calls of active or inactive are those of the source. The rule behind the calls is not given here.
# Experiments:
# [1] = molecular target: T1, Amyloid-beta precursor protein (Homo sapiens, UniProt P05067); test: Binding affinity to beta-amyloid plaque in Alzheimer's disease patient brain at 100 uM by fluorescence microscopic analysis
# In short: (§1)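 Sections were stained for 10 min in darkness with compound diluted from 3 mM DMSO stocks to 1, 10 or 100 µM in 2:3 PBS/ethanol and sonicated 15 min. Tissue was paraffin sections of Braak IV human AD medial temporal cortex (8 µm), 14-month APP/PS1 mouse brain and age-matched controls. Sections were rinsed, then 0.1% NaOH in 80% ethanol for 2 min. Read by slide-scanner fluorescence with a DAPI cube (Ex 365, Em 445/50 nm) at constant settings; assessment was qualitative.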
# [2] = Partition coefficient, log P of the compound in methanol-water mixture by HPLC analysis; assay type: physicochemical
# In short: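 Eluent A was 0.02 M Na2HPO4 phosphate buffer, pH 7.0, and eluent B was 0.25% octanol in methanol. Samples came from 0.5 mg/ml methanol stocks. Values above 7 are not reliably measured.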
# [3] = molecular target: T1, Amyloid-beta precursor protein; test: Binding affinity to beta-amyloid plaque in APP/PS1 transgenic mouse brain at 100 uM by fluorescence microscopic analysis; assay type: tissue-based; in short: as §1
# Mus musculus [4] = test: Binding affinity to beta-amyloid plaque in APP/PS1 transgenic mouse brain at 30 umol/kg, iv after 1 day by fluorescence microscopic analysis; assay type: functional, organism-based
# In short: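 APP/PS1 mice aged 12–14 months, with age-matched wildtype (n = 2 per compound), got an iv dose of 30 µmol/kg from a 0.05 M solution in 1:1 DMSO/Cremophor diluted with PBS to 200 µl. After one day they were perfused with 4% PFA and brains cryoprotected in sucrose/PFA. Brains were cut into 30 µm cryosections and imaged by the same fluorescence slide-scanner set-up.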
# [5] = molecular target: T1, Amyloid-beta precursor protein; test: Binding affinity to beta-amyloid plaque in APP/PS1 transgenic mouse brain at 1 uM by fluorescence microscopic analysis; assay type: tissue-based; in short: as §1
# [6] = molecular target: T1, Amyloid-beta precursor protein; test: Binding affinity to beta-amyloid plaque in Alzheimer's disease patient brain at 10 uM by fluorescence microscopic analysis; in short: as §1
# [7] = molecular target: T1, Amyloid-beta precursor protein; test: Binding affinity to fibrillar amyloid beta (1 to 40) (unknown origin) assessed as fluorescence intensity relative to control
# [8] = molecular target: T1, Amyloid-beta precursor protein; test: Displacement of [3H]chrysamine G from fibrillar amyloid beta (1 to 40) (unknown origin) after 1 hr by liquid scintillation spectrophotometric analysis
# In short: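 Competition binding was run at room temperature in 1 ml of 150 mM Tris-HCl, 20% ethanol, pH 7.0. Test compound ranged 30 µM to 30 pM (from 3 mM DMSO stocks, sonicated) against 5 nM [3H]chrysamine G and 50 nM synthetic Aβ1-40 fibrils. Nonspecific binding was taken with 1 µM Methoxy-X04.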
# [9] = molecular target: T1, Amyloid-beta precursor protein; test: Binding affinity to fibrillar amyloid beta (1 to 40) (unknown origin) assessed as fluorescence intensity relative to Methoxy-X04
# Mus musculus [10] = test: Binding affinity to beta-amyloid plaque in APP/PS1 transgenic mouse brain at 30 umol/kg, iv after 24 hrs by [19F]-NMR spectrometric analysis; assay type: functional, organism-based
# [11] = molecular target: T1, Amyloid-beta precursor protein; test: Binding affinity to beta-amyloid plaque in APP/PS1 transgenic mouse brain homogenate at 1.92 mM by [19F]-NMR spectrometric analysis; assay type: tissue-based
# [12] = molecular target: T1, Amyloid-beta precursor protein; test: Binding affinity to fibrillar amyloid beta (1 to 40) (unknown origin) at 1.92 mM by [19F]-NMR spectrometric analysis
# [13] = methanol-water mixture, read-out: logP
# T1 sequence (P05067 whole entry): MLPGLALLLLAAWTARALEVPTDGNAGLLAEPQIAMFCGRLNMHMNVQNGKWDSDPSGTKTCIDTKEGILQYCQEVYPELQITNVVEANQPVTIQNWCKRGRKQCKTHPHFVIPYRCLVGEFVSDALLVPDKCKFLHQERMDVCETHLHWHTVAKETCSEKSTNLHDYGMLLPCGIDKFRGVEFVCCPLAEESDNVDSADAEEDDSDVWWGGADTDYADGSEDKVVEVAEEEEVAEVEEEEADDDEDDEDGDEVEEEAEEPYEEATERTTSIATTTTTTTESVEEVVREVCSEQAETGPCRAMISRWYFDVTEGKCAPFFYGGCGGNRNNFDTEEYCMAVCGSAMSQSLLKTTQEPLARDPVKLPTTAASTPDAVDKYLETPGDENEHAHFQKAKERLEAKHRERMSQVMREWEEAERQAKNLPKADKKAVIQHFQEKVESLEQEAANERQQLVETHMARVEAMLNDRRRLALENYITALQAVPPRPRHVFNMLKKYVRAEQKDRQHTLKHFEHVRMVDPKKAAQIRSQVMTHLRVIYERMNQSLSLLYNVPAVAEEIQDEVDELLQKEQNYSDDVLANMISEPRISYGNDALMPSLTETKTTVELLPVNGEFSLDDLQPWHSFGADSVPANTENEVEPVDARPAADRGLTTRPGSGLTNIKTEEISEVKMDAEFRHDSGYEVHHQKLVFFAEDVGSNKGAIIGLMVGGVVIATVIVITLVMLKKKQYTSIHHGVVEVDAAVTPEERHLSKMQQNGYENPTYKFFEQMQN
Activity [1],"logP [2, 13]",Activity [3],Activity (Mus musculus [4]),Activity [5],Activity [6],fold change (FC) [7],Ki [8] [nM],RFU [9],Activity (Mus musculus [10]),Activity [11],Activity [12],logP ([2]; octanol/water),Compound
Active,> 7,Active,Active,Active,Active,–,–,–,–,–,–,–,Oc1cc(/C=C/c2ccc(C(F)(F)C(F)F)cc2)ccc1/C=C/c1ccc(C(F)(F)C(F)F)cc1
Active,5.64,Active,Active,Active,inactive,10.7,244,19,–,–,–,–,Oc1ccc(/C=C/c2ccc(/C=C/c3ccc(O)cc3)c(C(F)(F)F)c2)cc1
Active,5.25,Active,Active,Active,inactive,4.1,39.3,7,–,–,–,–,Oc1ccc(/C=C/c2ccc(/C=C/c3ccc(O)cc3)c(OCC(F)(F)F)c2)cc1
Active,> 7,Active,Active,Active,Active,< 1,–,3,–,–,–,–,COc1cc(/C=C/c2ccc(OC(F)(F)F)cc2)ccc1/C=C/c1ccc(OC(F)(F)F)cc1
Active,> 7,Active,Active,Active,Active,17.8,84.5,38,inactive,Active,inactive,–,Oc1ccc(/C=C/c2ccc(/C=C/c3ccc(O)cc3)c(OC(C(F)(F)F)(C(F)(F)F)C(F)(F)F)c2)cc1
Active,> 7,Active,Active,Active,Active,< 1,–,1,–,–,–,–,COc1cc(/C=C/c2ccc(C(F)(F)F)cc2)ccc1/C=C/c1ccc(C(F)(F)F)cc1
Active,> 7,Active,inactive,Active,inactive,< 1,–,4,–,–,–,–,COc1cc(/C=C/c2ccc(OC)c(C(F)(F)F)c2)ccc1/C=C/c1ccc(OC)c(C(F)(F)F)c1
Active,4.99,Active,Active,Active,Active,4.1,–,26,–,–,–,–,COc1cc(/C=C/c2ccc(CO)cc2)ccc1/C=C/c1ccc(CO)cc1
–,5.79,–,Active,inactive,inactive,4.3,56.4,2,–,–,–,–,Oc1ccc(/C=C/c2ccc(/C=C/c3ccc(O)cc3)c(OCCCC(F)(F)F)c2)cc1
Active,> 7,Active,Active,Active,Active,< 1,–,1,–,–,–,–,COc1cc(/C=C/c2ccc(C(F)(F)C(F)F)cc2)ccc1/C=C/c1ccc(C(F)(F)C(F)F)cc1
–,5,–,inactive,inactive,inactive,–,–,–,–,–,–,–,COc1cc(/C=C/c2ccc(O)cc2)c(OC)cc1/C=C/c1ccc(O)cc1
Active,6.18,Active,Active,Active,Active,3.6,–,2,–,–,–,–,Oc1cc(/C=C/c2ccc(C(F)(F)F)cc2)ccc1/C=C/c1ccc(C(F)(F)F)cc1
Active,–,Active,Active,Active,Active,9.8,24.2,100,–,–,–,4.84,COc1cc(/C=C/c2ccc(O)cc2)ccc1/C=C/c1ccc(O)cc1
Active,> 7,Active,Active,Active,Active,7.4,–,13,–,–,–,–,Oc1cc(/C=C/c2ccc(OC(F)(F)F)cc2)ccc1/C=C/c1ccc(OC(F)(F)F)cc1
